Assay results: ChEMBL document CHEMBL3044956, “Nematicidal and antifungal activities of annonaceous acetogenins from Annona squamosa against various plant pathogens” (J Agric Food Chem, 2011)
≈ marks a conversion by molar mass, not a printed value. Calls of active or inactive are those of the source. The rule behind the calls is not given here.

Key:
Colletotrichum coccodes [1] = test: In vivo antifungal activity against Colletotrichum coccodes infected red pepper seedlings assessed as control of red pepper anthracnose development at 10 ug/ml treated 1 day before spore inoculation measured 3-7 days after inoculation; type: functional
How it was run: (§1)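 Potted seedlings sprayed to runoff with material dissolved in MeOH and diluted in 0.025% Tween 20 (5% MeOH); controls got the Tween/MeOH solution alone. Inoculated with spores or mycelial suspension 1 day later. Infected leaf or sheath area rated 3–7 days after inoculation; % control = 100(A−B)/A. Randomized complete block design, three replicates, run in duplicate; Tukey HSD.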

Colletotrichum coccodes [2] = test: In vivo antifungal activity against Colletotrichum coccodes infected red pepper seedlings assessed as control of red pepper anthracnose development at 50 ug/ml treated 1 day before spore inoculation measured 3-7 days after inoculation; type: functional; how it was run: as §1
Colletotrichum coccodes [3] = test: In vivo antifungal activity against Colletotrichum coccodes infected red pepper seedlings assessed as control of red pepper anthracnose development at 500 ug/ml treated 1 day before spore inoculation measured 3-7 days after inoculation; type: functional; how it was run: as §1
Pyricularia oryzae [4] = test: In vivo antifungal activity against Magnaporthe oryzae infected rice seedlings assessed as control of rice blast disease development at 500 ug/ml treated 1 day before spore inoculation measured 3-7 days after inoculation; type: functional; how it was run: as §1
Rhizoctonia solani [5] = test: In vivo antifungal activity against Rhizoctonia solani infected rice seedlings assessed as control of rice sheath blight disease development at 500 ug/ml treated 1 day before spore inoculation measured 3-7 days after inoculation; type: functional; how it was run: as §1
Rhizoctonia solani [6] = test: In vivo antifungal activity against Rhizoctonia solani infected rice seedlings assessed as control of rice sheath blight disease development at 250 ug/ml treated 1 day before spore inoculation measured 3-7 days after inoculation; type: functional; how it was run: as §1
Colletotrichum coccodes [7] = test: In vivo antifungal activity against Colletotrichum coccodes infected red pepper seedlings assessed as control of red pepper anthracnose development at 250 ug/ml treated 1 day before spore inoculation measured 3-7 days after inoculation; type: functional; how it was run: as §1
Blumeria hordei [8] = test: In vivo antifungal activity against Blumeria graminis f. sp. hordei infected barley seedlings assessed as control of barley powdery mildew disease development at 500 ug/ml treated 1 day before spore inoculation measured 3-7 days after inoculation; type: functional; how it was run: as §1
Pyricularia oryzae [9] = test: In vivo antifungal activity against Magnaporthe oryzae infected rice seedlings assessed as control of rice blast disease development at 250 ug/ml treated 1 day before spore inoculation measured 3-7 days after inoculation; type: functional; how it was run: as §1
Botrytis cinerea [10] = test: In vivo antifungal activity against Botryotinia fuckeliana infected in tomato seedlings assessed as control of tomato gray mold disease development at 125 ug/ml treated 1 day before spore inoculation measured 3-7 days after inoculation; type: functional; how it was run: as §1
Rhizoctonia solani [11] = test: In vivo antifungal activity against Rhizoctonia solani infected rice seedlings assessed as control of rice sheath blight disease development at 125 ug/ml treated 1 day before spore inoculation measured 3-7 days after inoculation; type: functional; how it was run: as §1
Botrytis cinerea [12] = test: In vivo antifungal activity against Botryotinia fuckeliana infected in tomato seedlings assessed as control of tomato gray mold disease development at 500 ug/ml treated 1 day before spore inoculation measured 3-7 days after inoculation; type: functional; how it was run: as §1
[13] = test system: Bursaphelenchus xylophilus; test: Nematicidal activity against second juvenile stage (J2) of Bursaphelenchus xylophilus assessed as mortality after 2 days by microtiter plate assay method (Beneficial crop Pine); type: functional; details: 48 h
How it was run: (§2)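 Pine wood nematodes reared on B. cinerea mycelia on PDA for 7 days at 28 °C. J2s collected in 0.01% Triton X-100 water and tested in microtiter plates. Compounds in DMSO or MeOH, solvent ≤1%; solvent-only controls. Concentrations 0.004–1 μg/mL. Mortality Abbott-corrected; LC50 by probit. Two runs, three replicates each.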

Phytophthora infestans [14] = test: Antifungal activity against Phytophthora infestans assessed as inhibition of radial mycelial growth at 11.11 to 900 ug/ml incubated at 20 degC for 5 to 7 days by poison plate assay; type: functional
How it was run: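 Poison-plate assay: material in MeOH added 1:100 to V8-agar at 50 °C, 2 mL per well of six-well plates, centre-inoculated with a 5 mm plug from the colony margin. Incubated at 20 °C until control growth reached the edge. Controls were 1% MeOH. Read as % inhibition of radial growth. Two runs, four replicates each. IC50 by probit.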

Phytophthora infestans [15] = test: In vivo antifungal activity against Phytophthora infestans zoospores infected tomato seedlings assessed as control of tomato late blight disease development at 3.9 ug/ml treated 1 day before spore inoculation measured 3 days after inoculation; type: functional; how it was run: as §1
Phytophthora infestans [16] = test: In vivo antifungal activity against Phytophthora infestans zoospores infected tomato seedlings assessed as control of tomato late blight disease development treated 1 day before spore inoculation measured 3 days after inoculation; type: functional, organism-based; how it was run: as §1
[17] = test system: Bursaphelenchus xylophilus; test: Nematicidal activity against second juvenile stage (J2) of Bursaphelenchus xylophilus assessed as mortality at >0.33 ug/ml after 2 days by microtiter plate assay method (Beneficial crop Pine); type: functional; how it was run: as §2
Phytophthora infestans [18] = test: Antifungal activity against Phytophthora infestans assessed as inhibition of sporangium germination incubated at 20 degC for 24 hr by light microscopy; type: functional, organism-based
How it was run: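 Sporangium germination: compounds serially diluted in MeOH (12500 to 391 μg/mL as stock series), sporangia incubated 24 h at 20 °C. About 100 sporangia per replicate scored for germination by light microscope. Experiment repeated, mean ± SD. IC50 by probit.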

Colletotrichum coccodes [19] = test: In vivo antifungal activity against Colletotrichum coccodes infected red pepper seedlings assessed as control of red pepper anthracnose development at 125 ug/ml treated 1 day before spore inoculation measured 3-7 days after inoculation; type: functional; how it was run: as §1
Puccinia recondita = test: In vivo antifungal activity against Puccinia recondita infected wheat seedlings assessed as reduction in wheat leaf rust disease symptoms development at 50 to 300 ug/ml treated 1 day before spore inoculation measured 7 days after inoculation; type: functional, organism-based; how it was run: as §1
Phytophthora infestans [20] = test: Antifungal activity against Phytophthora infestans assessed as inhibition of zoospore germination incubated in the dark at 20 degC for 24 hr by light microscopy; type: functional, organism-based
How it was run: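 Zoospores released by chilling sporangia 1 h at 4 °C, then filtered to remove sporangia. Test solution in MeOH mixed 1:100 with the suspension (1% MeOH control), loaded onto hole-slide glasses and kept humid at 20 °C for 24 h in the dark. Germinated cells counted per hole by light microscope. Experiment repeated, mean ± SD.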

Blumeria hordei [21] = test: In vivo antifungal activity against Blumeria graminis f. sp. hordei infected barley seedlings assessed as control of barley powdery mildew disease development at 250 ug/ml treated 1 day before spore inoculation measured 3-7 days after inoculation; type: functional; how it was run: as §1
Botrytis cinerea [22] = test: In vivo antifungal activity against Botryotinia fuckeliana infected in tomato seedlings assessed as control of tomato gray mold disease development at 250 ug/ml treated 1 day before spore inoculation measured 3-7 days after inoculation; type: functional; how it was run: as §1
Pyricularia oryzae [23] = test: In vivo antifungal activity against Magnaporthe oryzae infected rice seedlings assessed as control of rice blast disease development at 125 ug/ml treated 1 day before spore inoculation measured 3-7 days after inoculation; type: functional; how it was run: as §1
Blumeria hordei [24] = test: In vivo antifungal activity against Blumeria graminis f. sp. hordei infected barley seedlings assessed as control of barley powdery mildew disease development at 125 ug/ml treated 1 day before spore inoculation measured 3-7 days after inoculation; type: functional; how it was run: as §1
Pyricularia oryzae [25] = test: In vivo antifungal activity against Magnaporthe oryzae infected rice seedlings assessed as control of rice blast disease development at 50 ug/ml treated 1 day before spore inoculation measured 3-7 days after inoculation; type: functional; how it was run: as §1
Pyricularia oryzae [26] = test: In vivo antifungal activity against Magnaporthe oryzae infected rice seedlings assessed as control of rice blast disease development at 1 ug/ml treated 1 day before spore inoculation measured 3-7 days after inoculation; type: functional; how it was run: as §1
Botrytis cinerea [27] = test: In vivo antifungal activity against Botryotinia fuckeliana infected in tomato seedlings assessed as control of tomato gray mold disease development at 50 ug/ml treated 1 day before spore inoculation measured 3-7 days after inoculation; type: functional; how it was run: as §1
Botrytis cinerea [28] = test: In vivo antifungal activity against Botryotinia fuckeliana infected in tomato seedlings assessed as control of tomato gray mold disease development at 5 ug/ml treated 1 day before spore inoculation measured 3-7 days after inoculation; type: functional; how it was run: as §1
Rhizoctonia solani [29] = test: In vivo antifungal activity against Rhizoctonia solani infected rice seedlings assessed as control of rice sheath blight disease development at 5 ug/ml treated 1 day before spore inoculation measured 3-7 days after inoculation; type: functional; how it was run: as §1
Rhizoctonia solani [30] = test: In vivo antifungal activity against Rhizoctonia solani infected rice seedlings assessed as control of rice sheath blight disease development at 50 ug/ml treated 1 day before spore inoculation measured 3-7 days after inoculation; type: functional; how it was run: as §1

Structure (SMILES): N#Cc1sc2c(=O)c3ccccc3c(=O)c=2sc1C#N [DITHIANON]
- Activity (Colletotrichum coccodes [1]): 20%
- Activity (Colletotrichum coccodes [2]): 100%

Structure (SMILES): CCCCCC[C@H](O)CCC[C@H](O)[C@H]1CC[C@H]([C@H](O)CC[C@H](O)[C@@H]2CC[C@@H](CCCCCCCCCC3=C[C@H](C)OC3=O)O2)O1 (relative stereo) [SQUAMOSTATIN A]
- Activity (Colletotrichum coccodes [3]): 0%
- Activity (Pyricularia oryzae [4]): 37.5%
- Activity (Rhizoctonia solani [5]): 11.8%
- Activity (Rhizoctonia solani [6]): 11.8%
- Activity (Colletotrichum coccodes [7]): 40%
- Activity (Blumeria hordei [8]): 0%
- Activity (Pyricularia oryzae [9]): 31.3%
- Activity (Botrytis cinerea [10]): 10%
- Activity (Rhizoctonia solani [11]): 0%
- Activity (Botrytis cinerea [12]): 10%
- LC50 [13]: 0.048 µg/mL
- growth inhibition (GI) (Phytophthora infestans [14]): 31%
- Activity (Phytophthora infestans [15]): >70%
- Activity (Phytophthora infestans [16]): Dose-dependent effect
- mortality [17]: 100%
- IC50 (Phytophthora infestans [18]): 2.09 µg/mL (≈ 3.27 µM)
- inhibition (Phytophthora infestans [18]): Dose-dependent effect
- Activity (Colletotrichum coccodes [19]): 20%
- Activity (Puccinia recondita): Active
- IC50 (Phytophthora infestans [20]): 1.89 µg/mL (≈ 2.96 µM)
- inhibition (Phytophthora infestans [20]): Dose-dependent effect
- Activity (Blumeria hordei [21]): 0%
- Activity (Botrytis cinerea [22]): 10%
- Activity (Pyricularia oryzae [23]): 50%
- Activity (Blumeria hordei [24]): 0%

Structure (SMILES): CN(CC[C@H](N)CC(=O)N[C@H]1CC[C@H](n2ccc(N)nc2=O)O[C@@H]1C(=O)O)C(=N)N [BLASTADIN S]
- Activity (Pyricularia oryzae [25]): 100%
- Activity (Pyricularia oryzae [26]): 65.5%

Structure (SMILES): N#Cc1c[nH]cc1-c1cccc2c1OC(F)(F)O2 [FLUDIOXONIL]
- Activity (Botrytis cinerea [27]): 100%
- Activity (Botrytis cinerea [28]): 83%

Structure (SMILES): OCC1=C[C@H](N[C@H]2C[C@H](CO)[C@@H](O[C@@H]3O[C@H](CO)[C@@H](O)[C@H](O)[C@H]3O)[C@H](O)[C@H]2O)[C@H](O)[C@@H](O)[C@@H]1O [VALIDAMYCIN]
- Activity (Rhizoctonia solani [29]): 70%
- Activity (Rhizoctonia solani [30]): 100%
